Reference: ChEMBL document CHEMBL3232794, “Synthesis and evaluation of 2-anilinopyrimidines bearing 3-aminopropamides as potential epidermal growth factor receptor inhibitors” (Eur J Med Chem, 2014)
Active and inactive are the calls of the source. The rule behind the calls is not given here.

Experiments:
[1] = biological target: Epidermal growth factor receptor (Homo sapiens, UniProt P00533, L858R/T790M); assay type: protein assay
[2] = test system: NCI-H1975; test: Antiproliferative activity against human NCI-H1975 cells harboring EGFR L858R/T790M mutant after 72 hrs by MTT assay; assay type: functional, cell-based; settings: NCI-H1975, 72 h
[3] = cells; assay type: functional, cell-based; settings: Homo sapiens, HCC827, 72 h
[4] = biological target: Epidermal growth factor receptor (Homo sapiens, UniProt P00533, L858R); assay type: protein assay
Chain of Epidermal growth factor receptor (Homo sapiens, UniProt P00533, L858R) (P00533 25-1210 L858R limits assumed): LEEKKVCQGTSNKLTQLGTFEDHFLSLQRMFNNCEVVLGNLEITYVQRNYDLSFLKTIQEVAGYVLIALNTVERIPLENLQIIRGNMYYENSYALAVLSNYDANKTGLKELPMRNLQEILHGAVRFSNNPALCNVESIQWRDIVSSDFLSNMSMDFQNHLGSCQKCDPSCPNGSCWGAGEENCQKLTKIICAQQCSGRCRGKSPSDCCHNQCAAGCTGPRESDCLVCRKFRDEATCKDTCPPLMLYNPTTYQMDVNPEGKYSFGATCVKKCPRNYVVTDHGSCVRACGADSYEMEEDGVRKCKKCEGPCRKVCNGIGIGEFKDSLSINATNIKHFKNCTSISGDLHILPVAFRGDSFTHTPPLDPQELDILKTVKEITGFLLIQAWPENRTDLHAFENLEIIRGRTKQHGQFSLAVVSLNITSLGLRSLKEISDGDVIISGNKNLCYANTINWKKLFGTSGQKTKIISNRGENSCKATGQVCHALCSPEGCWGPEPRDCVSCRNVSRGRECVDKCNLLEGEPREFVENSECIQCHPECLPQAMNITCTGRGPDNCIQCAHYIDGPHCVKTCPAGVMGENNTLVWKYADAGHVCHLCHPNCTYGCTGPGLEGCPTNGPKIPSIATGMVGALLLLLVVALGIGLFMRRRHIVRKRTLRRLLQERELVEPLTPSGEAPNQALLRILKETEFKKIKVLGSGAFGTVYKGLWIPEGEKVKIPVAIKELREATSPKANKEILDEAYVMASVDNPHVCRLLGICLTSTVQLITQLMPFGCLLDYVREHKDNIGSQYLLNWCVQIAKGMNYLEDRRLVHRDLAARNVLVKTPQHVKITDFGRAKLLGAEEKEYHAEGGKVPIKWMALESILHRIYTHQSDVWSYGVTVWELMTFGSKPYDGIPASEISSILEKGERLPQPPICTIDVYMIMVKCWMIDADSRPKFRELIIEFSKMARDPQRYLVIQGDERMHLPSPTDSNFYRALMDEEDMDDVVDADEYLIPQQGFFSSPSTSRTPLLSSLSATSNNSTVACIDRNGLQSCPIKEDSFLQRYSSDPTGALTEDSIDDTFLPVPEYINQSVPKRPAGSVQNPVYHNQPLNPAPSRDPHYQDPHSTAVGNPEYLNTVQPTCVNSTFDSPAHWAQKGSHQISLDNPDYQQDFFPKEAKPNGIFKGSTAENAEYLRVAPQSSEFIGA

[5] = test system: A-431; test: cells; assay type: functional, cell-based; settings: Homo sapiens, A-431, 72 h
[6] = test system: A549; test: cells; assay type: functional, cell-based; settings: Homo sapiens, A549, 72 h
[7] = cells; assay type: ADME, cell-based; settings: Homo sapiens, 16HBE14o-, 72 h
[8] = cells; assay type: functional, cell-based; settings: Homo sapiens, BEAS-2B, 72 h
[9] = biological target: Epidermal growth factor receptor (Homo sapiens, UniProt P00533)
Chain of Epidermal growth factor receptor (Homo sapiens, UniProt P00533) (P00533 whole entry): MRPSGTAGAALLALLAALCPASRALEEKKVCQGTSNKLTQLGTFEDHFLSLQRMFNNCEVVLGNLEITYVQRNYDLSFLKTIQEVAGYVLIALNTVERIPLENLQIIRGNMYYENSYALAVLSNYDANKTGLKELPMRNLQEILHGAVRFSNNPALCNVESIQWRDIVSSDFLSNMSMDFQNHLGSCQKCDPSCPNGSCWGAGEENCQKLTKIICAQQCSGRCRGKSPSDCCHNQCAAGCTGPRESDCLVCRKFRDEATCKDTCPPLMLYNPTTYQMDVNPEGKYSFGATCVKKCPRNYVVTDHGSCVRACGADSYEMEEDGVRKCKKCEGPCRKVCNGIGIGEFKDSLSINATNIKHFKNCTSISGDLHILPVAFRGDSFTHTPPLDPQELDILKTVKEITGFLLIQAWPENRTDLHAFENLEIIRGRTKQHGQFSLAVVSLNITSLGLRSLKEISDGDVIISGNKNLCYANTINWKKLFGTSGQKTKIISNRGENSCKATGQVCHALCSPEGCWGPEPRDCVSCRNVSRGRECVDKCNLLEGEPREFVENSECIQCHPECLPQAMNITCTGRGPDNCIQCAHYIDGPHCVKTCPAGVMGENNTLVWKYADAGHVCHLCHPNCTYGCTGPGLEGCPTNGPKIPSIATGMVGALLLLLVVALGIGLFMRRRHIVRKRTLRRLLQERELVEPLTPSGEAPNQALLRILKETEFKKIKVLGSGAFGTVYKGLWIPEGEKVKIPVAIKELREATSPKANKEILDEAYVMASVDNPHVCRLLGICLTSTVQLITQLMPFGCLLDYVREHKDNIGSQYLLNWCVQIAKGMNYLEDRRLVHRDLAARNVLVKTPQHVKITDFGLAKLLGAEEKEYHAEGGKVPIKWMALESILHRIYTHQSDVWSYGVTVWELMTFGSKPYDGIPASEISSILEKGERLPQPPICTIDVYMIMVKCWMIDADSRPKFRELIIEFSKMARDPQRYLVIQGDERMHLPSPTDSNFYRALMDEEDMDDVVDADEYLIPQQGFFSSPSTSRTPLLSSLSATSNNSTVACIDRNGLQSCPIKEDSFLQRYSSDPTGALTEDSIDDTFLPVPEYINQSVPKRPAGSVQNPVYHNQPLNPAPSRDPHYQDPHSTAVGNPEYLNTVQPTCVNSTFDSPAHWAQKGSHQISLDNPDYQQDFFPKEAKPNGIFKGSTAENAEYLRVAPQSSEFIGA

[10] = test system: Plasma; test: (§1) Stability of the compound in rat plasma assessed as compound remaining at 50 uM at pH 7.4 after 24 hrs by LC-UV analysis; assay type: ADME, cell-free; settings: pH 7.4, 24 h, 50 µM, BLD = below limit of detection
Summary of the method: (§2)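 Rat plasma diluted to 50% (v/v) with 0.1 M PBS pH 7.4 and spiked with compound from a DMSO stock, then incubated 24 h at 37 °C. Two volumes acetonitrile added, centrifuged (4 °C, 14,000 g, 15 min), supernatant run on RP-HPLC with UV at 281 nm; percent remaining, n = 3.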

[11] = L-cysteine reactivity assessed as compound remaining at 50 uM after 1 hr at pH 7.4 by LC-UV analysis; assay type: physicochemical; settings: read-out: Activity
Summary of the method: (§3)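 Freshly prepared thiol (DTT, reduced GSH or L-cysteine; 2 mM) added to PBS pH 7.4 containing test compound, incubated 1 h at 37 °C. Remaining parent measured by HPLC-UV (C18, 281 nm); mean ± SD, n = 3.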

[12] = Chemical stability of the compound in buffer solution assessed as compound remaining at 50 uM at pH 9 after 24 hrs by LC-UV analysis; assay type: physicochemical
Summary of the method: (§4)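 1 mM DMSO stocks diluted to 50 µM final (5% v/v DMSO) in prewarmed 0.01 M PBS pH 7.4 or 0.01 M borate buffer pH 9.0. Incubated at 37 °C for 24 h, mixed with equal volume acetonitrile, analysed by C18 RP-HPLC with UV detection at 281 nm; percent remaining, mean ± SD, n = 3.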

[13] = Chemical stability of the compound in buffer solution assessed as compound remaining at 50 uM at pH 7.4 after 24 hrs by LC-UV analysis; assay type: physicochemical; settings: read-out: Stability
Summary of the method: as §4

[14] = GSH reactivity assessed as compound remaining at 50 uM after 1 hr at pH 7.4 by LC-UV analysis; assay type: physicochemical; settings: read-out: Activity
Summary of the method: as §3

[15] = DTT reactivity assessed as compound remaining at 50 uM after 1 hr at pH 7.4 by LC-UV analysis; assay type: physicochemical; settings: read-out: Activity
Summary of the method: as §3

[16] = as §1; assay type: ADME, cell-free; settings: pH 7.4, read-out: Stability
Summary of the method: as §2

[17] = test system: Epidermal growth factor receptor (Homo sapiens), P00533 [L858R,T790M]; settings: H1975, at 1 µM
Chain of Epidermal growth factor receptor (Homo sapiens), P00533 [L858R,T790M] (P00533 whole entry T790M/L858R, looked up): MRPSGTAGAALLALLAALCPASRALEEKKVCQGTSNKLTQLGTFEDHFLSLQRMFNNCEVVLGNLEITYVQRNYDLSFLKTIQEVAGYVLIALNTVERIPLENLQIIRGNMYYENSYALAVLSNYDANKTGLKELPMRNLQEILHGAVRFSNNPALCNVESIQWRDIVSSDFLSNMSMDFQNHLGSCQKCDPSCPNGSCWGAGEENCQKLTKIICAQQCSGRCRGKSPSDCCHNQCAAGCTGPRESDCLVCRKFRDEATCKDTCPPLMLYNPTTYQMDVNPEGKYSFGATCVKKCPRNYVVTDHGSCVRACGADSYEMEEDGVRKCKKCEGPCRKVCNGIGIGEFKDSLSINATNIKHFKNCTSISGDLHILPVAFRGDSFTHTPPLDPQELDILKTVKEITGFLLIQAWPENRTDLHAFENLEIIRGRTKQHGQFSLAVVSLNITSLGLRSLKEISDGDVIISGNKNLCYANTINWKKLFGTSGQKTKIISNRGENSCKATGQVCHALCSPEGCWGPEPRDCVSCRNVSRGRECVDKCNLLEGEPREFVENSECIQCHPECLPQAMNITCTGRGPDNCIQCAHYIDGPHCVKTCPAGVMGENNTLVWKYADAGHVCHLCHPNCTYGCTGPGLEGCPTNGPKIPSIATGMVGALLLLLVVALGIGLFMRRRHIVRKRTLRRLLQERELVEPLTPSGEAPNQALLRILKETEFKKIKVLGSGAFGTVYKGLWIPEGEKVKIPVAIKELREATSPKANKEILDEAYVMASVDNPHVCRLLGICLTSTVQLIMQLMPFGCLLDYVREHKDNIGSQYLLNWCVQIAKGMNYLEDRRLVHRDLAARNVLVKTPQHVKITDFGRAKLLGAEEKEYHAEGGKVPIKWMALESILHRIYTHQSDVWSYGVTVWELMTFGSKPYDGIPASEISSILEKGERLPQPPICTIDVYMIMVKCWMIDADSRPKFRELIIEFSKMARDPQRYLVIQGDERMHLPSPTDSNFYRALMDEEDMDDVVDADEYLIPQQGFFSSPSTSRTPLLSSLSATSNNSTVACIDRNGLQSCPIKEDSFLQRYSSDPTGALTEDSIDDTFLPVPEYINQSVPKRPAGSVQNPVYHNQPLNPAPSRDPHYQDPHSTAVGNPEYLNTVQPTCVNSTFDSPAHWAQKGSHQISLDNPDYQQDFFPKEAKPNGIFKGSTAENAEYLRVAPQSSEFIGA

[18] = test system: Epidermal growth factor receptor (Homo sapiens), P00533 [L858R,T790M]; test: Inhibition of EGFR phosphorylation in human H1975 cells harboring EGFR L858R/T790M mutant at 0.1 uM by Western blotting analysis; assay type: cell-based
Summary of the method: (§5)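 Lysates (50 µg/lane) separated on 7.5% SDS-PAGE and blotted to nitrocellulose. Probed for total and phospho-EGFR (Tyr1068), Akt (Ser473) and ERK (Thr202/Tyr204) plus β-actin; HRP secondaries with ECL detection.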

[19] = test system: NCI-H1975; test: Antiproliferative activity against human NCI-H1975 cells harboring EGFR L858R/T790M mutant at 5 uM after 72 hrs by MTT assay in presence of 1 to 20 uM haemoglobin NO scavenger; assay type: functional, cell-based; settings: in the assay text read “24 hrs” for “72 hrs”
Summary of the method: (§6)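 Cells pretreated 1 h with hemoglobin (0, 1, 5, 10 or 20 µM) as NO scavenger, then exposed to 5 µM test compound for 24 h; growth read by MTT assay.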

[20] = test system: Epidermal growth factor receptor (Homo sapiens), P00533 [L858R,T790M]; test: Inhibition of EGFR phosphorylation in human H1975 cells harboring EGFR L858R/T790M mutant by Western blotting analysis; assay type: cell-based
Summary of the method: as §5

[21] = test system: H1975; settings: Homo sapiens, at 1 µM
[22] = test system: HCC827; test: Antiproliferative activity against gefitinib-sensitive human HCC827 cells bearing EGFR del E746_A750 mutant at 5 uM after 72 hrs by MTT assay in presence of 1 to 20 uM haemoglobin NO scavenger; assay type: functional, cell-based; settings: in the assay text read “24 hrs” for “72 hrs”
Summary of the method: as §6

[23] = biological target: RAC-alpha serine/threonine-protein kinase (Homo sapiens) (UniProt P31749); test: Inhibition of Akt phosphorylation in human H1975 cells harboring EGFR L858R/T790M mutant at 1 uM by Western blotting analysis; assay type: cell-based
Summary of the method: as §5

[24] = test system: NCI-H1975; test: Induction of NO production in human NCI-H1975 cells harboring EGFR L858R/T790M mutant at 100 uM incubated for 150 mins; assay type: functional, cell-based
Summary of the method: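 H1975 or 16HBE cells (1 × 10⁶/well) exposed to 100 µM compound for 150 min, then harvested and lysed. Lysates mixed with Griess reagent for 10 min and absorbance read at 540 nm. Nitrite quantified against a […] standard curve, with diluent-treated cells as background.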

Chain of Epidermal growth factor receptor (Homo sapiens, UniProt P00533, L858R/T790M) (P00533 25-1210 T790M/L858R limits assumed): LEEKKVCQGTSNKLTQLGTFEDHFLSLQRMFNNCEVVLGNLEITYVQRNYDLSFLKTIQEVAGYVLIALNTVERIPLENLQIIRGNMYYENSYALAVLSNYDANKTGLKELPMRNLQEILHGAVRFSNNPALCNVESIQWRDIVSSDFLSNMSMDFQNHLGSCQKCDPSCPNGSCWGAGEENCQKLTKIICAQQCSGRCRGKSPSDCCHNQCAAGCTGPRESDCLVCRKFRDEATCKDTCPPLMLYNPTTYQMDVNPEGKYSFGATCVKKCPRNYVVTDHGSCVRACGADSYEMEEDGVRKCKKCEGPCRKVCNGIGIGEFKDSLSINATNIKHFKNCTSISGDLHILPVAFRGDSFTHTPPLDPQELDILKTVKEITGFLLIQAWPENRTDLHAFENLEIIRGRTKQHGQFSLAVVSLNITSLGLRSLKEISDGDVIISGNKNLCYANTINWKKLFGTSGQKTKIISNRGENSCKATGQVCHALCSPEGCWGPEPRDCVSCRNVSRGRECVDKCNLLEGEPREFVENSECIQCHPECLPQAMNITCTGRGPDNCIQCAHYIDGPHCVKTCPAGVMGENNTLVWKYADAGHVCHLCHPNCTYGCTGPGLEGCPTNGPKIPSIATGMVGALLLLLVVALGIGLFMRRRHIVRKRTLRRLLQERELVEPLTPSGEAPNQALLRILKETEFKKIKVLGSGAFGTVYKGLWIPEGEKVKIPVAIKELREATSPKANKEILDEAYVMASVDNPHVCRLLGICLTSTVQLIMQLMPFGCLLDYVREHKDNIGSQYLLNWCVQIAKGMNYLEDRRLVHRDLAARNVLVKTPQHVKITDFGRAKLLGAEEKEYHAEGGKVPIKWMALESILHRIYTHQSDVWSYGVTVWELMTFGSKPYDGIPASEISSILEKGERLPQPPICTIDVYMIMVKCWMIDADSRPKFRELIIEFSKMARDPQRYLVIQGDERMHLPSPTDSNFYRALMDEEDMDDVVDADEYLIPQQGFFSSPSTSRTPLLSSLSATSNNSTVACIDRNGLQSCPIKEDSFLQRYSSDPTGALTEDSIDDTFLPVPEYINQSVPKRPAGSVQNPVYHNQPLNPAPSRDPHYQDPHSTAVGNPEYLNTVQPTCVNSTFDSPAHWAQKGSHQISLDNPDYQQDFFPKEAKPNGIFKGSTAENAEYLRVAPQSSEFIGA

IC50 [1] [nM]	IC50 [2] [nM]	IC50 [3] [nM]	IC50 [4] [nM]	IC50 [5] [nM]	IC50 [6] [nM]	IC50 [7] [nM]	IC50 [8] [nM]	IC50 [9] [nM]	SMILES	also measured
537	1600	883	2380	4530	5280	3700	5780	698	CCOC(=O)N1CCN(CCC(=O)Nc2cccc(Oc3nc(Nc4ccc(N5CCN(C)CC5)cc4OC)ncc3Cl)c2)CC1	
> 10000	1020	899	> 10000	3910	2620	3600	2270	> 10000	COc1cc(N2CCN(C)CC2)ccc1Nc1ncc(Cl)c(Oc2cccc(NC(=O)CCN3CCOCC3)c2)n1	
4710	1040	1500	10000	548	1030	1750	412	7440	COc1cc(N2CCN(C)CC2)ccc1Nc1ncc(Cl)c(Oc2cccc(NC(=O)CCN3CCN(C)CC3)c2)n1	
2180	178	337	4530	410	1120	970	365	10000	COc1cc(N2CCN(C)CC2)ccc1Nc1ncc(Cl)c(Oc2cccc(NC(=O)CCN3CCCCC3)c2)n1	
	46	8							C=CC(=O)Nc1cccc(Oc2nc(Nc3ccc(N4CCN(C)CC4)cc3OC)ncc2Cl)c1	Stability [10]: BLD; remaining at 1 h, 50 µM [11]: 12.2%; Stability ([12]; buffer, pH 9, 24 h, 50 µM, BLD = below limit of detection): BLD; remaining at 24 h, 50 µM [13]: 101%; remaining at 1 h, 50 µM [14]: 73.5%; remaining at 1 h, 50 µM [15]: 11.3%
88	268	210	427	804	1210	1130	1890	525	COc1cc(N2CCN(C)CC2)ccc1Nc1ncc(Cl)c(Oc2cccc(NC(=O)CCN3CCCC3)c2)n1	
2420	931	799	5870	632	2820	2060	1660	2390	COc1cc(N2CCN(C)CC2)ccc1Nc1ncc(Cl)c(Oc2cccc(NC(=O)CCN3CCN(CCO)CC3)c2)n1	remaining at 24 h, 50 µM [16]: 105%; remaining at 1 h, 50 µM [11]: 101%; remaining at 24 h, 50 µM ([12]; buffer solution, pH 9, read-out: Stability): 81.4%; remaining at 24 h, 50 µM [13]: 99.5%; remaining at 1 h, 50 µM [14]: 100%; remaining at 1 h, 50 µM [15]: 101%
263	108	130	262	4470	8250	2880	3370	201	COc1cc(N2CCN(C)CC2)ccc1Nc1ncc(Cl)c(Oc2cccc(NC(=O)CCN3CCN(CCOc4no[n+]([O-])c4S(=O)(=O)c4ccccc4)CC3)c2)n1	inhibition [17]: Active; inhibition [18]: Active; inhibition [19]: inactive; inhibition [20]: Dose-dependent effect; inhibition [21]: Active; inhibition [22]: inactive; inhibition [23]: Active; Activity [24]: Active
									COc1cc2ncnc(Nc3ccc(F)c(Cl)c3)c2cc1OCCCN1CCOCC1	inhibition [23]: inactive; Activity [24]: Active
184	156	266	804	545	923	1140	615	638	COc1cc(N2CCN(C)CC2)ccc1Nc1ncc(Cl)c(Oc2cccc(NC(=O)CCN(C)C)c2)n1	
181	166	249	818	291	1000	620	433	877	CCN(CC)CCC(=O)Nc1cccc(Oc2nc(Nc3ccc(N4CCN(C)CC4)cc3OC)ncc2Cl)c1	
